Data published in ChEMBL document CHEMBL4725436, “Gibberellin JRA-003: A Selective Inhibitor of Nuclear Translocation of IKKα” (ACS Med Chem Lett, 2020).

Legend:
CA46 = experiment: Cytotoxicity against human CA46 cells assessed as reduction in cell viability measured after 24 hrs by CellTiter-Glo luminescent assay; format: functional, cell-based; conditions: CA46, 24 h
Procedure, shortened: (§1)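 High-throughput viability screen of test agents across a panel of 22 cancerous and noncancerous human cell lines. Viability was read by CellTiter-Glo luminescence.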

[1] = Inhibition of IKKalpha/IKKbeta in human HEK293T cells transfected with firefly luciferase gene assessed as inhibition of TNF-alpha-stimulated NF-kappaB signalling preincubated for 1 hr followed by TNF alpha stimulation measured after 3 hrs by luciferase reporter gene assay; format: cell-based; conditions: HEK-293T
Procedure, shortened: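 Commercial NF-κB-driven luciferase reporter assay in HEK 293T cells stimulated with TNFα. EC50 was derived from the luminescence readout.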

HEK-293T = experiment: Cytotoxicity against human HEK293T cells assessed as reduction in cell viability measured after 24 hrs by CellTiter-Glo luminescent assay; format: cell-based; procedure, shortened: as §1
[2] = Cytotoxicity against human Hs578Bst cells assessed as reduction in cell viability measured after 24 hrs by CellTiter-Glo luminescent assay; format: cell-based; procedure, shortened: as §1
[3] = Cytotoxicity against human Hs888Lu cells assessed as reduction in cell viability measured after 24 hrs by CellTiter-Glo luminescent assay; format: cell-based; procedure, shortened: as §1
[4] = Cytotoxicity against human Hs895SK cells assessed as reduction in cell viability measured after 24 hrs by CellTiter-Glo luminescent assay; format: cell-based; conditions: Hs 895.Sk; procedure, shortened: as §1
[5] = Cytotoxicity against human Hs895T cells assessed as reduction in cell viability measured after 24 hrs by CellTiter-Glo luminescent assay; format: functional, cell-based; procedure, shortened: as §1
Hs-578T = experiment: Cytotoxicity against human Hs-578T cells assessed as reduction in cell viability measured after 24 hrs by CellTiter-Glo luminescent assay; format: functional, cell-based; procedure, shortened: as §1
PSN1 = experiment: Cytotoxicity against human PSN1 cells assessed as reduction in cell viability measured after 24 hrs by CellTiter-Glo luminescent assay; format: functional, cell-based; conditions: PSN1, 24 h; procedure, shortened: as §1
HCC1599 = experiment: Cytotoxicity against human HCC1599 cells assessed as reduction in cell viability measured after 24 hrs by CellTiter-Glo luminescent assay; format: functional, cell-based; conditions: HCC1599, 24 h; procedure, shortened: as §1
RCK8 = experiment: Cytotoxicity against human RC-K8 cells assessed as reduction in cell viability measured after 24 hrs by CellTiter-Glo luminescent assay; format: functional, cell-based; conditions: RCK8, 24 h; procedure, shortened: as §1
SUD4 = experiment: Cytotoxicity against human SU-DHL-4 cells assessed as reduction in cell viability measured after 24 hrs by CellTiter-Glo luminescent assay; format: functional, cell-based; conditions: SU-DHL-4, 24 h; procedure, shortened: as §1
NCI-H446 = experiment: Cytotoxicity against human NCI-H446 cells assessed as reduction in cell viability measured after 24 hrs by CellTiter-Glo luminescent assay; format: functional, cell-based; conditions: NCI-H446, 24 h; procedure, shortened: as §1

Row | Compound | EC50 [1] | IC50 [2] | IC50 [3] | IC50 [4] | IC50 [5] | IC50 (PSN1) | IC50 (CA46) | IC50 (HEK-293T) | IC50 (Hs-578T) | IC50 (HCC1599) | IC50 (RCK8) | IC50 (SUD4) | IC50 (NCI-H446) | other results
1 | COC(=O)[C@H]1c2c(ccc(O)c2C)[C@@H]2CC[C@@]3(C)C[C@]21CC3=O | > 100 µM | > 10 µM | > 10 µM | > 10 µM | > 10 µM | > 10 µM | > 10 µM | > 10 µM | > 10 µM | > 10 µM | > 10 µM | > 10 µM | > 10 µM | 
2 | C=C1C(=O)[C@@]2(C)CC[C@H]3c4cccc(C)c4[C@H](C(=O)OC)[C@@]13C2 | 22 µM |  | > 10 µM | > 10 µM | > 10 µM | > 10 µM |  |  |  |  |  |  |  | EC50 (CA46): 2.5 µM; EC50 (HEK-293T): 2.9 µM; EC50 [2]: 10 µM; EC50 (Hs-578T): 5.2 µM; EC50 (HCC1599): 1.4 µM; EC50 (RCK8): 0.97 µM; EC50 (SUD4): 0.62 µM; EC50 (NCI-H446): 2.1 µM
3 | C=C1C[C@]23C[C@@]1(O)CC[C@H]2c1cc(Br)c(O/C=C/C(=O)OC)c(C)c1[C@@H]3C(=O)OC | > 100 µM | > 10 µM | > 10 µM | > 10 µM | > 10 µM | > 10 µM | > 10 µM | > 10 µM | > 10 µM | > 10 µM | > 10 µM | > 10 µM | > 10 µM | 
4 | COC(=O)[C@H]1c2c(C)cccc2[C@@H]2CC[C@@]3(C)C[C@]21CC3=O | > 100 µM | > 10 µM | > 10 µM | > 10 µM | > 10 µM | > 10 µM | > 10 µM | > 10 µM | > 10 µM | > 10 µM | > 10 µM | > 10 µM | > 10 µM | 
5 | COC(=O)/C=C/Oc1ccc2c(c1C)[C@H](C(=O)OC)[C@@]13CC(=O)[C@@](C)(CC[C@@H]21)C3 | > 100 µM | > 10 µM | > 10 µM | > 10 µM | > 10 µM | > 10 µM | > 10 µM | > 10 µM | > 10 µM | > 10 µM | > 10 µM | > 10 µM | > 10 µM | 
6 | C=C1C[C@]23C[C@@]1(O)CC[C@H]2c1cc2c(C(=O)O)coc2c(C)c1[C@@H]3C(=O)O | > 100 µM | > 10 µM | > 10 µM | > 10 µM | > 10 µM | > 10 µM | > 10 µM | > 10 µM | > 10 µM | > 10 µM | > 10 µM | > 10 µM | > 10 µM | 

Continued, in another order:

Row | EC50 [1] | Compound | IC50 [2] | IC50 [3] | IC50 [4] | IC50 [5] | IC50 (PSN1) | IC50 (CA46) | IC50 (HEK-293T) | IC50 (Hs-578T) | IC50 (HCC1599) | IC50 (RCK8) | IC50 (SUD4) | IC50 (NCI-H446) | other results
7 | 1.7 µM | C=C1C(=O)[C@]23C[C@@]1(O)CC[C@H]2[C@@]12C=CC(=O)[C@@](C)(C(=O)O1)[C@H]2[C@@H]3C(=O)OC | > 10 µM | > 10 µM | > 10 µM | > 10 µM | > 10 µM |  |  |  |  |  |  |  | EC50 (CA46): 0.88 µM; EC50 (HEK-293T): 7.1 µM; EC50 (Hs-578T): 5.2 µM; EC50 (HCC1599): 0.83 µM; EC50 (RCK8): 0.072 µM; EC50 (SUD4): < 0.04 µM; EC50 (NCI-H446): < 0.04 µM
8 | > 100 µM | C=C1C[C@]23C[C@@]1(O)CC[C@H]2c1ccc(O)c(C)c1[C@@H]3C(=O)OC | > 10 µM | > 10 µM | > 10 µM | > 10 µM | > 10 µM | > 10 µM | > 10 µM | > 10 µM | > 10 µM | > 10 µM | > 10 µM | > 10 µM | 
9 | > 100 µM | C=C1C[C@]23C[C@@]1(O)CC[C@@H]2c1cccc(C)c1[C@@H]3C(=O)OC | > 10 µM | > 10 µM | > 10 µM | > 10 µM | > 10 µM | > 10 µM | > 10 µM | > 10 µM | > 10 µM | > 10 µM | > 10 µM | > 10 µM | 
10 | > 100 µM | C=C1[C@@H](O)[C@]23C[C@@]1(O)CC[C@@H]2c1cccc(C)c1[C@@H]3C(=O)OC | > 10 µM | > 10 µM | > 10 µM | > 10 µM | > 10 µM | > 10 µM | > 10 µM | > 10 µM | > 10 µM | > 10 µM | > 10 µM | > 10 µM | 
